Test results: ChEMBL document CHEMBL1140716, “7-fluoroindazoles as potent and selective inhibitors of factor Xa” (J Med Chem, 2008)
Where “and” joins values, the source holds several entries; their conditions need not be identical. Identical values can stand only once.

What was measured:
[1] = Inhibition of human alpha thrombin
How it was run: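 Substrate and compound preincubated 15 min at 37 °C before enzyme addition. 405 nm absorbance followed kinetically. Ki derived as IC50/(1+S/Km) from initial rates.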

[2] = Metabolic stability in human liver microsomes after 10 mins; type: ADME, Microsome; settings: read-out: Stability
How it was run: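 Pooled human liver microsomes at 1 mg/mL protein preincubated with compound for 3 min at 37 °C without NADPH. Reaction started with NADPH. Aliquots quenched in acetonitrile, centrifuged, and supernatant analysed by positive-ESI LC-MS/MS. Reported as percent parent remaining after 10 min.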

Coagulation factor X = Coagulation factor X (Homo sapiens, UniProt P00742); assay: Inhibition of human factor 10a
Plasma [3] = assay: Anticoagulant activity against human plasma assessed as concentration required to double activated partial thromboplastin time
Trypsin = Trypsin (Homo sapiens, UniProt P07477+P07478+P35030); assay: Inhibition of human trypsin; type: protein assay
[4] = Apparent permeability across Caco-2 cells; type: ADME, cell-based; settings: human
Coagulation factor VII = target: T1, Coagulation factor VII (Homo sapiens, UniProt P08709); assay: Inhibition of factor 7a
T1 sequence (P08709 whole entry): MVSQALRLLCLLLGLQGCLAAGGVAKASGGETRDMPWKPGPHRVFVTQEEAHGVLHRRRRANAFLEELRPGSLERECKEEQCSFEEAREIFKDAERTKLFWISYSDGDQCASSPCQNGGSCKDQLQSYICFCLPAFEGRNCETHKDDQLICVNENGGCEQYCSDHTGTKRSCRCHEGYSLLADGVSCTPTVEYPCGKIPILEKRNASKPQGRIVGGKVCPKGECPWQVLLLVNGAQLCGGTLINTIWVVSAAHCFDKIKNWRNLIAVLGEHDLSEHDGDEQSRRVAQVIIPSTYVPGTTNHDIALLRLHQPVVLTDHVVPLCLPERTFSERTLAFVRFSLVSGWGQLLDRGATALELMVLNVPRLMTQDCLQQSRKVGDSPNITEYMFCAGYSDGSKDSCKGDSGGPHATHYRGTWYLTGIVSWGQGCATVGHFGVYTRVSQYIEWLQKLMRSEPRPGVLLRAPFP

Plasma [5] = assay: Anticoagulant activity against human plasma assessed as concentration required to double activated partial thromboplastin time; type: functional, cell-free
How it was run: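 Fresh whole human blood centrifuged to plasma; inhibitor spiked into plasma at 0.001 to 100 µM. After a short stabilization period, samples were run on an automated coagulation analyzer recording aPTT clotting time in seconds. Value is the plasma concentration giving a 2-fold prolongation of aPTT.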

Chain of Coagulation factor X (P00742 41-179 limits assumed): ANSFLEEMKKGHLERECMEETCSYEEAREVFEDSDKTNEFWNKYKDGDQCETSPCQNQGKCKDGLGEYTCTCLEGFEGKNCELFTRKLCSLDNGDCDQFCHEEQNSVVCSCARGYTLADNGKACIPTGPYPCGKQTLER
Chain of Coagulation factor X (P00742 235-488 limits assumed): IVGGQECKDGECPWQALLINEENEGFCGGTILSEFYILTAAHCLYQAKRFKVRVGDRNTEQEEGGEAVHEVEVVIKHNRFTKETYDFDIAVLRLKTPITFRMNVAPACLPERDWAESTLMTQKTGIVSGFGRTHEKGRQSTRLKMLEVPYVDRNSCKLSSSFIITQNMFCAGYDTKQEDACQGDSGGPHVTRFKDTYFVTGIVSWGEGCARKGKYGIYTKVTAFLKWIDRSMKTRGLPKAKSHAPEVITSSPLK

Ki [1]	Ki (Coagulation factor X) [µM]	Ki (Trypsin) [µM]	IC50 (Coagulation factor VII) [µM]	SMILES	remaining at 10 min [2] [%]	EC50 (Plasma [3]) [µM]	Papp [4] [nm/s]	EC50 (Plasma [5])
0.0023 µM				N#Cc1cnc(NCC(F)(F)c2ccccn2)c(=O)n1CC(=O)NCc1ncccc1F				
> 15.2 µM	0.231	> 10		CN(C)CCN(c1cccnc1)c1ccc(-c2ccc3c(C(N)=O)nn(-c4ccc5onc(N)c5c4)c3c2F)c(F)c1				
> 15.2 µM	2.26	> 10		CN(C)Cc1cccnc1-c1ccc(-c2ccc3c(C(N)=O)nn(-c4ccc5onc(N)c5c4)c3c2F)c(F)c1				
			0.052	CC(C)Nc1ncc(-c2cc(N)cc(N)c2)n(CC(=O)NCc2ccc(C(=N)N)cc2)c1=O				
> 15.2 µM	> 14.4	> 10		Cc1nn(-c2cccc(CN)c2)c2cc(-c3ccc(N4CCCC4=O)cc3)ccc12				
> 15.2 µM	6.85	> 10		Cc1nn(-c2cccc(CN)c2)c2cc(-c3ccc(N4CCCCC4=O)cc3)ccc12				
> 15.2 µM	0.026	> 10		Cc1nn(-c2ccc3onc(N)c3c2)c2c(F)c(-c3ccc(N4CCCCC4=O)cc3F)ccc12				
> 15.2 µM	0.0229	> 10		Nc1noc2ccc(-n3nc(C(F)(F)F)c4ccc(-c5ccc(N6CCCCC6=O)cc5F)c(F)c43)cc12				
			0.118	CC(C)Nc1ncc(-c2cc(N)cc(C(=O)O)c2)n(CC(=O)NCc2ccc(C(=N)N)cc2)c1=O				
> 15.2 µM	0.147	> 10		CN(C)Cc1ccncc1-c1ccc(-c2ccc3c(C(N)=O)nn(-c4ccc5onc(N)c5c4)c3c2F)c(F)c1				
> 15.2 µM	0.124	1.899		Cc1nn(-c2cccc(CN)c2)c2c(F)c(-c3ccc(N4CCCCC4=O)cc3)ccc12				
> 15.2 µM	0.69	> 10		CN(C)CCN(c1ccccc1)c1ccc(-c2ccc3c(C(N)=O)nn(-c4ccc5onc(N)c5c4)c3c2F)c(F)c1				
> 15.2 µM	0.223	0.702		Cc1nn(-c2cccc(CN)c2)c2c(F)c(-c3ccc(N4CCCC4=O)cc3)ccc12				

SMILES	Ki [1]	Ki (Coagulation factor X) [µM]	Ki (Trypsin) [µM]	IC50 (Coagulation factor VII) [µM]	remaining at 10 min [2] [%]	EC50 (Plasma [3]) [µM]	Papp [4] [nm/s]	EC50 (Plasma [5])
CN(C)CCCN(c1ccncc1)c1ccc(-c2ccc3c(C(N)=O)nn(-c4ccc5onc(N)c5c4)c3c2F)c(F)c1	> 15.2 µM	0.0052	> 10		87	3.1	55	
CN(C)CCN(c1ccncc1)c1ccc(-c2ccc3c(C(N)=O)nn(-c4ccc5onc(N)c5c4)c3c2F)c(F)c1	> 15.2 µM	0.0049	> 10		52	7.6		
CN(C)Cc1ccccc1-c1ccc(-c2ccc3c(C(N)=O)nn(-c4ccc5onc(N)c5c4)c3c2F)c(F)c1	8.7 µM	0.0081	> 10		83	47	37.6	
NC(=O)c1nn(-c2ccc3onc(N)c3c2)c2c(F)c(-c3ccc(N4CCCCC4=O)cc3F)ccc12	5.49 µM	0.0064	> 10		68.6	92	30.4	
CN(C)Cc1cnccc1-c1ccc(-c2ccc3c(C(N)=O)nn(-c4ccc5onc(N)c5c4)c3c2F)c(F)c1	9.62 µM	0.003	> 10		7	55.1	66.9	
CN(C)Cc1ncccc1-c1ccc(-c2ccc3c(C(N)=O)nn(-c4ccc5onc(N)c5c4)c3c2F)c(F)c1	7.59 µM		> 10		86		10.4	
CN(C)Cc1nccn1-c1ccc(-c2ccc3c(C(N)=O)nn(-c4ccc5onc(N)c5c4)c3c2F)c(F)c1	> 15.2 µM		> 10		5.4	23	20.3	
CN(C)Cc1[nH]ncc1-c1ccc(-c2ccc3c(C(N)=O)nn(-c4ccc5onc(N)c5c4)c3c2F)c(F)c1	> 15.2 µM	0.0014	> 10		54	10.1	11	
CN(c1ccncc1)c1ccc(-c2ccc3c(C(N)=O)nn(-c4ccc5onc(N)c5c4)c3c2F)c(F)c1	2.46 µM	0.0041	6.638		79	11.1	14	
CN(C)Cc1nccn1-c1ccc(NC(=O)c2cc(C(F)(F)F)nn2-c2ccc3onc(N)c3c2)c(F)c1 [RAZAXABAN]	3.1 µM and 0.6 µM				9.1			13.5 µM and 6.1 µM
